Experimental data reported in ChEMBL document CHEMBL1126325, “Inhibition of pig kidney L-aromatic amino acid decarboxylase by 2,3-methano-m-tyrosines” (J Med Chem, 1992).

Tests used:
[1] = target: T1, Aromatic-L-amino-acid decarboxylase (Sus scrofa, UniProt P80041); assay: Inhibitory activity against pig kidney L-aromatic amino acid decarboxylase (Dopa decarboxylase)
T1 sequence (P80041 whole entry): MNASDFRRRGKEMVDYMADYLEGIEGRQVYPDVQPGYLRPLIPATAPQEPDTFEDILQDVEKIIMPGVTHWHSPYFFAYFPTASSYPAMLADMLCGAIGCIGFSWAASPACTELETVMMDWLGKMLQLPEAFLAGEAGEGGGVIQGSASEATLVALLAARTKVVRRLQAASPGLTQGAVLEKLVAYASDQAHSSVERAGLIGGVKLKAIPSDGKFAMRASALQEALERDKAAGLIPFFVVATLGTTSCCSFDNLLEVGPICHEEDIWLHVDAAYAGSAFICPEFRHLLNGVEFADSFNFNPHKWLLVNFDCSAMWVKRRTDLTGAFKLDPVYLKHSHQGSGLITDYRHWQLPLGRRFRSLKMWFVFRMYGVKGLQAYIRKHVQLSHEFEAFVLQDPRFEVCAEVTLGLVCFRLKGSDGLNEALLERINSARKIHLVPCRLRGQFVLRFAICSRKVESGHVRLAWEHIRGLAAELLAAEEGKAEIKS
Procedure, shortened: (§1)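 The enzyme was purified from pig kidney. The crude extract was clarified with Bioacryl-BP-1000 and centrifuged, then run over DEAE-cellulose, phenyl Sepharose CL-4B and Sephacryl S-300. Decarboxylase activity was measured by a continuous spectrophotometric CO₂-detection procedure using a commercial CO₂ kit. Inhibition was expressed as Ki.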

[2] = target: T2, Aromatic-L-amino-acid decarboxylase (Sus scrofa) (UniProt P80041); assay: Relative inhibitory comparison to that of (+)D-m-Tyrosine.
T2 sequence (whole entry): T1 sequence (P80041 whole entry)

[3] = target: T1, Aromatic-L-amino-acid decarboxylase; assay: Inhibitory activity against pig kidney L-aromatic amino acid decarboxylase (Dopamine decarboxylase); procedure, shortened: as §1

## N[C@]1(C(=O)O)C[C@@H]1c1cccc(O)c1
[1]
  Ki: 330 µM
[2]
  Relative inhibition: 3

## NC1(C(=O)O)CC1c1cccc(O)c1 (single isomer, unassigned; (+)) [listing 1 of 2 here]
[3]
  Ki: 22 µM

## NC1(C(=O)O)CC1c1cccc(O)c1 (single isomer, unassigned; (-)) [listing 1 of 2 here]
[2]
  Relative inhibition: 1.6

## NC1(C(=O)O)CC1c1cccc(O)c1 (single isomer, unassigned; (-)) [listing 2 of 2 here]
[1]
  Ki: 630 µM

## N[C@@]1(C(=O)O)C[C@H]1c1cccc(O)c1
[1]
  Ki: 49 µM
[2]
  Relative inhibition: 20.4

## NC1(C(=O)O)CC1c1cccc(O)c1 (single isomer, unassigned; (+)) [listing 2 of 2 here]
[2]
  Relative inhibition: 45.4
